Active and inactive are the calls of the source. The rule behind the calls is not given here.
Assays:
HL-60 [1] = test: Growth inhibition of human HL60 cells at 20 uM after 48 hrs by MTT assay relative to control; type: functional; conditions: HL-60, 48 h, read-out: GI
HL-60 [2] = test: Growth inhibition of human HL60 cells at 5 uM after 48 hrs by MTT assay relative to control; type: functional; conditions: for inhibition of growth at 5 µM: HL-60, 48 h, read-out: GI
HL-60 [3] = test: Growth inhibition of human HL60 cells at 1.25 uM after 48 hrs by MTT assay relative to control; type: functional; conditions: for inhibition of growth at 1.25 µM: HL-60, 48 h, read-out: GI
HL-60 [4] = test: Growth inhibition of human HL60 cells at 10 uM after 48 hrs by MTT assay relative to control; type: functional; conditions: for inhibition of growth at 10 µM: HL-60, 48 h, read-out: GI
HL-60 [5] = test: Growth inhibition of human HL60 cells at 40 uM after 48 hrs by MTT assay relative to control; type: functional; conditions: HL-60, 48 h, read-out: GI
HL-60 [6] = test: Growth inhibition of human HL60 cells after 48 hrs by MTT assay; type: functional, cell-based; conditions: HL-60, 48 h
In short: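 HL-60 human promyelocytic leukemia cells; proliferation inhibition of the cells measured and reported as IC50; values are mean ± SE of at least three independent experiments.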

HL-60 [7] = test: Growth inhibition of human HL60 cells at 0.63 uM after 48 hrs by MTT assay relative to control; type: functional; conditions: for inhibition of growth at 0.63 µM: HL-60, 48 h, read-out: GI
HL-60 [8] = test: Growth inhibition of human HL60 cells at 2.5 uM after 48 hrs by MTT assay relative to control; type: functional; conditions: for inhibition of growth at 2.5 µM: HL-60, 48 h, read-out: GI
[9] = Aqueous solubility of the compound in water by HPLC method; type: physicochemical
[10] = target: Serine/threonine-protein kinase mTOR (Homo sapiens) (UniProt P42345); test: Inhibition of mTOR in human HL60 cells assessed as reduction in P70S6K phosphorylation at Thr389-residue up to 10 uM after 24 hrs by Western blot method; type: cell-based
In short: (§1)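 HL-60 cells treated at different concentrations; lysates probed with specific antibodies against procaspase-3, cleaved caspase-9, PARP, Bcl-2, phospho-P70S6K and phospho-Akt; actin used as loading control.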

HL-60 [11] = test: Induction of apoptosis in human HL60 cells assessed as live cells at 10 uM after 24 hrs by Annexin V-PE/7AAD staining based flow cytometry (reference value: 90.9%); type: functional
HL-60 [12] = test: Induction of apoptosis in human HL60 cells assessed as PARP cleavage up to 10 uM after 24 hrs by Western blot method; type: functional, cell-based; in short: as §1
HL-60 [13] = test: Induction of apoptosis in human HL60 cells assessed as downregulation of Bcl2 expression up to 10 uM after 24 hrs by Western blot method; type: functional, cell-based; in short: as §1
HL-60 [14] = test: Induction of apoptosis in human HL60 cells assessed as early apoptotic cells at 10 uM after 24 hrs by Annexin V-PE/7AAD staining based flow cytometry (reference value: 4.42%); type: functional
HL-60 [15] = test: Induction of apoptosis in human HL60 cells assessed as necrotic cells at 10 uM after 24 hrs by Annexin V-PE/7AAD staining based flow cytometry (reference value: 1.08%); type: functional
Homo sapiens [16] = species: Homo sapiens; test: Inhibition of PI3K in human HL60 cells assessed as reduction in Akt phosphorylation at Ser473-residue up to 10 uM after 24 hrs by Western blot method; type: cell-based; in short: as §1
HL-60 [17] = test: Induction of apoptosis in human HL60 cells assessed as downregulation of procaspase-3 expression after 24 hrs by Western blot method; type: functional, cell-based; in short: as §1
HL-60 [18] = test: Induction of apoptosis in human HL60 cells assessed as late apoptotic cells at 10 uM after 24 hrs by Annexin V-PE/7AAD staining based flow cytometry (reference value: 3.64%); type: functional
HL-60 [19] = test: Induction of apoptosis in human HL60 cells assessed as caspase-9 cleavage after 24 hrs by Western blot method; type: functional, cell-based; in short: as §1
[20] = Induction of nanoparticle formation in DMSO/deionized water after 25 days by dynamic light scattering assay
HL-60 [21] = test: Induction of apoptosis in human HL60 cells assessed as downregulation of Bcl2 expression up to 4 uM after 24 hrs by Western blot method; type: functional, cell-based; in short: as §1
Homo sapiens [22] = species: Homo sapiens; test: Inhibition of PI3K in human HL60 cells assessed as reduction in Akt phosphorylation at Ser473-residue up to 4 uM after 24 hrs by Western blot method; type: cell-based; in short: as §1
[23] = Induction of nanoparticle formation in DMSO/deionized water at 1.5 mg/ml
[24] = target: Serine/threonine-protein kinase mTOR (Homo sapiens) (UniProt P42345); test: Inhibition of mTOR in human HL60 cells assessed as reduction in P70S6K phosphorylation at Thr389-residue up to 4 uM after 24 hrs by Western blot method; type: cell-based; in short: as §1
HL-60 [25] = test: Induction of apoptosis in human HL60 cells assessed as PARP cleavage up to 4 uM after 24 hrs by Western blot method; type: functional, cell-based; in short: as §1

| IC50 (HL-60 [6]) | Compound | inhibition of growth at 20 µM (HL-60 [1]) | inhibition of growth at 40 µM (HL-60 [5]) | growth inhibition (GI) (HL-60 [7]) | inhibition of growth at 5 µM (HL-60 [2]) | inhibition of growth at 1.25 µM (HL-60 [3]) | inhibition of growth at 10 µM (HL-60 [4]) | Activity (HL-60 [17]) | inhibition of growth at 0.63 µM (HL-60 [7]) | Activity (HL-60 [19]) | inhibition of growth at 2.5 µM (HL-60 [8]) | other results |
| --- | --- | --- | --- | --- | --- | --- | --- | --- | --- | --- | --- | --- |
| 6.26 µM | C[C@H]1[C@H](C)CC[C@]2(C(=O)O)CC[C@]3(C)C(=CC[C@@H]4[C@@]5(C)Cc6c[nH]nc6C(C)(C)[C@@H]5CC[C@]43C)[C@H]12 | 93.2% | 94.7% | – | 16.3% | 7.54% | 79.5% | Dose-dependent effect | 5.36% | Dose-dependent effect | 8.55% | inhibition [10]: Active; Activity (HL-60 [11]): 76.3%; Activity (HL-60 [12]): Active; Activity (HL-60 [13]): Active; Activity (HL-60 [14]): 19.5%; Activity (HL-60 [15]): 0.231%; inhibition (Homo sapiens [16]): Active; Activity (HL-60 [18]): 3.98% |
| < 0.63 µM | COc1cccc2c1C(=O)c1c(O)c3c(c(O)c1C2=O)C[C@@](O)(C(=O)CO)C[C@@H]3O[C@H]1C[C@H](N)[C@H](O)[C@H](C)O1 [DOXORUBICIN] | > 99% | > 99% | – | 95.4% | 82.5% | > 99% | – | 80.8% | – | 85.6% | – |

The next lines start with the compound.

| Compound | IC50 (HL-60 [6]) | inhibition of growth at 20 µM (HL-60 [1]) | inhibition of growth at 40 µM (HL-60 [5]) | growth inhibition (GI) (HL-60 [7]) | inhibition of growth at 5 µM (HL-60 [2]) | inhibition of growth at 1.25 µM (HL-60 [3]) | inhibition of growth at 10 µM (HL-60 [4]) | Activity (HL-60 [17]) | inhibition of growth at 0.63 µM (HL-60 [7]) | Activity (HL-60 [19]) | inhibition of growth at 2.5 µM (HL-60 [8]) | other results |
| --- | --- | --- | --- | --- | --- | --- | --- | --- | --- | --- | --- | --- |
| C[C@H]1[C@H](C)CC[C@]2(C(=O)O)CC[C@]3(C)C(=CC[C@@H]4[C@@]5(C)Cc6sc(N)nc6C(C)(C)[C@@H]5CC[C@]43C)[C@H]12 | 40 µM | 12.9% | 59.2% | inactive | – | – | – | – | – | – | – | growth inhibition (GI) (HL-60 [2]): inactive; growth inhibition (GI) (HL-60 [3]): inactive; growth inhibition (GI) (HL-60 [4]): inactive; growth inhibition (GI) (HL-60 [8]): inactive |
| C[C@H]1[C@H](C)CC[C@]2(C(=O)N3CCNCC3)CC[C@]3(C)C(=CC[C@@H]4[C@@]5(C)Cc6cn[nH]c6C(C)(C)[C@@H]5CC[C@]43C)[C@H]12.Cl | – | – | – | – | – | – | – | – | – | – | – | solubility [9]: > 150 µg/mL |
| C[C@H]1[C@H](C)CC[C@]2(C(=O)N3CCNCC3)CC[C@]3(C)C(=CC[C@@H]4[C@@]5(C)Cc6cn[nH]c6C(C)(C)[C@@H]5CC[C@]43C)[C@H]12 | – | – | – | – | – | – | – | Dose-dependent effect | – | Dose-dependent effect | – | Activity [20]: Active; Activity (HL-60 [21]): Active; inhibition (Homo sapiens [22]): Active; Activity [23]: Active; inhibition [24]: Active; Activity (HL-60 [25]): Active |
| C=CCNc1nc2c(s1)C[C@]1(C)[C@H]3CC=C4[C@@H]5[C@@H](C)[C@H](C)CC[C@]5(C(=O)O)CC[C@@]4(C)[C@]3(C)CC[C@H]1C2(C)C | > 40 µM | 34.7% | 49.8% | inactive | 13.4% | 0.33% | 20.3% | – | – | – | 4.73% | – |

— ChEMBL document CHEMBL4002606, “Discovery of FZU-03,010 as a self-assembling anticancer amphiphile for acute myeloid leukemia” (Bioorg Med Chem Lett, 2017)
